Substitutions are numbered along the chain they refer to. Several values for one entry are separate records, joined by “and”; a condition that tells them apart may be missing. Identical values can stand only once.
Columns and labels:
[1] = system: P. falciparum 7G8^7G8+F145I parasite line; test: [3H]-drug accumulation assay in cultured parasites; format: cell-based, Plasmodium falciparum; details: 60 min, trophozoites
Method in brief: (§1)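 Sorbitol-synchronized early trophozoites (24–26 h) were magnet-purified and resuspended in bicarbonate-free RPMI 1640 (25 mM HEPES, 10 mM glucose, 0.2 mM hypoxanthine, pH 7.4), counted by hemocytometer. They were mixed with an equal volume of radiolabelled drug (10 nM [3H]-CQ before mixing) for 1 h at 37°C, spun through dibutyl phthalate, then scintillation counted. CAR was internal/external drug, corrected for uninfected erythrocytes, per 10^6 cells at 75 fl; 4–6 assays in duplicate.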

[2] = system: P. falciparum 7G8^7G8 parasite line; test: [3H]-drug accumulation assay in cultured parasites; format: cell-based, Plasmodium falciparum; details: 60 min, trophozoites
Method in brief: as §1

[3] = system: P. falciparum Dd2^Dd2 parasite line; test: Parasite drug susceptibility assay; format: cell-based, Plasmodium falciparum; details: Plasmodium falciparum, DD2, 72 h
Method in brief: (§2)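 Asynchronous asexual blood-stage parasites were seeded at 0.3% parasitemia and 1% hematocrit into 2-fold, 10-point test compound dilutions. Incubation was 72 h at 37°C under 5% O2/5% CO2/90% N2. Final parasitemia was read by flow cytometry. IC50 came from nonlinear regression, 4 independent assays in duplicate, with two-tailed Mann-Whitney U tests.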

PfCRT 7G8+C350R = target: T1, PfCRT 7G8+C350R (Plasmodium falciparum, UniProt W7FI62, C350R); test: Equilibrium dialysis binding, PfCRT variant in nanodiscs; details: for Bmax, binding at pH 5.5 / Bmax, binding at pH 7.5: equilibrium dialysis
T1 sequence (W7FI62 1-424 C350R): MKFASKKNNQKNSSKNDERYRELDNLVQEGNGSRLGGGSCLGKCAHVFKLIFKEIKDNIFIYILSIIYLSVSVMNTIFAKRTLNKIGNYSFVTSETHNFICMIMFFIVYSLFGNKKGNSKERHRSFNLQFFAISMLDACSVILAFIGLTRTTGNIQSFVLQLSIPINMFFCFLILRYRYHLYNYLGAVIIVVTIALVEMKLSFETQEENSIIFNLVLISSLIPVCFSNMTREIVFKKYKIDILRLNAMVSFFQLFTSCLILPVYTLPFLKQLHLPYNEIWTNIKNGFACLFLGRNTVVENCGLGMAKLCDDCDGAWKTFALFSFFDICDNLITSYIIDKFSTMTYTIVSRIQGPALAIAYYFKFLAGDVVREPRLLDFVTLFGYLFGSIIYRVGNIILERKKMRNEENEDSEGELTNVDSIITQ

[4] = system: P. falciparum 7G8^7G8+F145I parasite line; test: Parasite drug susceptibility assay; format: cell-based, Plasmodium falciparum; details: for IC50: Plasmodium falciparum, 7G8, 72 h
Method in brief: as §2

[5] = system: P. falciparum Dd2^Dd2 parasite line; test: [3H]-drug accumulation assay in cultured parasites; format: cell-based, Plasmodium falciparum; details: 60 min, trophozoites
Method in brief: as §1

[6] = system: P. falciparum 7G8^7G8+C350R parasite line; test: [3H]-drug accumulation assay in cultured parasites; format: cell-based, Plasmodium falciparum; details: 60 min, trophozoites
Method in brief: as §1

PfCRT 7G8 = target: T2, PfCRT 7G8 (Plasmodium falciparum, UniProt W7FI62); test: Scintillation proximity assay; format: binding; details: for competition of [3H]-Arg binding (in words): 125 nM [3H]-Arg, 1 μM CQ or PPQ, 0.1 μM amodiaquine, 1 mM Arg, Lys or Leu; for EC50: half-maximal binding constant (EC50), isotopic dilution, SPA, nanodiscs, pH 7.5, isotopic dilution of [3H]-CQ or [3H]-PPQ
T2 sequence (W7FI62 1-424): T1 sequence (W7FI62 1-424 C350R) with R350C

[7] = system: P. falciparum parasites with PfCRT haplotypes/mutations; details: cited from earlier work; for Associated Phenotype, mutation C350R: haplotype 7G8+C350R, this study; for Associated Phenotype, mutation C350R / Associated Phenotype, mutation C72S / Associated Phenotype, mutation F145I / Associated Phenotype, mutation G353V / Associated Phenotype, mutation H97Y / Associated Phenotype, mutation I218F / Associated Phenotype, mutation M343L / Associated Phenotype, mutation T93S / Associated Phenotype, mutation A220S / Associated Phenotype, mutation I356T/L / Associated Phenotype, mutation N326S/D / Associated Phenotype, mutation M74I / Associated Phenotype, mutation N75E / Associated Phenotype, mutation Q271E / Associated Phenotype, mutation R371I / Associated Phenotype, mutation K76T: field; for Associated Phenotype, mutation C72S: haplotype 7G8; for Associated Phenotype, mutation C101F: haplotype Dd2+C101F, lab; for Associated Phenotype, mutation F145I: haplotype Dd2+F145I; for Associated Phenotype, mutation G353V: haplotype Dd2+G353V; for Associated Phenotype, mutation H97Y: haplotype Dd2+H97Y; for Associated Phenotype, mutation I218F: haplotype Dd2+I218F; for Associated Phenotype, mutation M343L: haplotype Dd2+M343L; for Associated Phenotype, mutation T93S: haplotype Dd2+T93S; for Associated Phenotype, mutation A220S / Associated Phenotype, mutation I356T/L / Associated Phenotype, mutation N326S/D: haplotype Dd2/7G8; for Associated Phenotype, mutation M74I / Associated Phenotype, mutation N75E / Associated Phenotype, mutation Q271E / Associated Phenotype, mutation R371I: haplotype Dd2; for Associated Phenotype, mutation K76T: haplotype Dd2 and 7G8
[8] = system: P. falciparum 7G8^7G8 parasite line; test: Parasite drug susceptibility assay; format: cell-based, Plasmodium falciparum; details: Plasmodium falciparum, 7G8, 72 h
Method in brief: as §2

PfCRT WT (3D7) = target: T3, PfCRT WT (3D7) (Plasmodium falciparum, UniProt Q9N623); test: Transport; format: biochemical; details: for 1-min uptake, transport in proteoliposomes: 100 nM [3H]-drug, inwardly-directed pH gradient; for transport activity (in words): proteoliposomes
T3 sequence (Q9N623 1-424): T1 sequence (W7FI62 1-424 C350R) with S72C, T76K, S220A, D326N, R350C, L356I
Method in brief: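 PfCRT proteoliposomes (40 ng protein per assay) are loaded with 100 mM KPi, pH 7.5, and 2 mM β-mercaptoethanol. They are diluted into 100 mM Tris/Mes, pH 5.5, giving an inward pH gradient, with 100 nM [3H]-CQ (5.45 Ci/mmol) or [3H]-PPQ (15 Ci/mmol) for 1 min. Filter mock uptake without liposomes and control-liposome uptake are subtracted. Data come from 2 independent experiments, each with 4 technical replicates.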

[9] = binding at pH 5.5, equilibrium dialysis, pH 5.5
[10] = binding at pH 7.5, equilibrium dialysis, pH 7.5

| SMILES | IC50 [3] [nM] | Kd (PfCRT 7G8+C350R; [9]) [nM] | Kd (PfCRT 7G8+C350R; [10]) [nM] | Bmax, binding at pH 5.5 (PfCRT 7G8+C350R; pH 5.5) [mol CQ/mol PfCRT] | Bmax, binding at pH 7.5 (PfCRT 7G8+C350R; pH 7.5) [mol CQ/mol PfCRT] | IC50 [4] [nM] | competition of [3H]-Arg binding (in words) (PfCRT 7G8) | EC50 (PfCRT 7G8) | Associated Phenotype, mutation C350R [7] | Associated Phenotype, mutation C72S [7] | Associated Phenotype, mutation C101F [7] | Associated Phenotype, mutation F145I [7] | Associated Phenotype, mutation G353V [7] | Associated Phenotype, mutation H97Y [7] | Associated Phenotype, mutation I218F [7] | Associated Phenotype, mutation M343L [7] | Associated Phenotype, mutation T93S [7] | Associated Phenotype, mutation A220S [7] | Associated Phenotype, mutation I356T/L [7] | Associated Phenotype, mutation N326S/D [7] | further results |
| --- | --- | --- | --- | --- | --- | --- | --- | --- | --- | --- | --- | --- | --- | --- | --- | --- | --- | --- | --- | --- | --- |
| CCN(CC)CCCC(C)Nc1ccnc2cc(Cl)ccc12 (stereo not drawn) [CQ, chloroquine] | 143 ± 21.8 | 130 ± 30 | 300 ± 60 | 0.37 ± 0.02 | 0.42 ± 0.03 | 7.3 ± 0.4 | effectively competed | ~300 nM and 297 nM | S | R | S | S | S | PPQ-R (CQ-R) | R low | S | PPQ-R (CQ-R) | R | R | R | [3H]-CQ CAR (cellular accumulation ratio) ([1]; 5 nM [3H]-CQ): 388.4 ± 38.9; [3H]-CQ CAR (cellular accumulation ratio) ([2]; 5 nM [3H]-CQ): 14.5 ± 3.7; [3H]-CQ CAR (cellular accumulation ratio) ([5]; 5 nM [3H]-CQ): 26.3 ± 2.9; [3H]-CQ CAR (cellular accumulation ratio) ([6]; 5 nM [3H]-CQ): 406.4 ± 22.4; Associated Phenotype, mutation M74I [7]: R; Associated Phenotype, mutation N75E [7]: R; Associated Phenotype, mutation Q271E [7]: R; Associated Phenotype, mutation R371I [7]: R; Associated Phenotype, mutation K76T [7]: R; IC50 [8]: 83 ± 7.5 nM; 1-min uptake, transport in proteoliposomes (PfCRT WT (3D7)): 0.58 ± 0.08 nmol/mg; transport activity (in words) (PfCRT WT (3D7)): minimal uptake |
| Clc1ccc2c(N3CCN(CCCN4CCN(c5ccnc6cc(Cl)ccc56)CC4)CC3)ccnc2c1 [PPQ, piperaquine] | 18.3 ± 1.9 | 210 ± 30 | 250 ± 40 | 0.39 ± 0.02 | 0.41 ± 0.02 | 28.7 ± 1 | effectively competed | ~190 nM and 190 nM | R low | S | R | R | R mod. | PPQ-R (CQ-R) | R | R low | PPQ-R (CQ-R) | S | S | S | [3H]-PPQ CAR (cellular accumulation ratio) ([1]; 20 nM [3H]-PPQ): 1125.6 ± 59.6; [3H]-PPQ CAR (cellular accumulation ratio) ([2]; 20 nM [3H]-PPQ): 1943.9 ± 82.2; fold increase in Kd compared with 7G8 parental isoform (PfCRT 7G8+C350R; pH 5.5): ~ 2 fold; fold increase in IC90 compared to the isogenic 7G8 control line ([4]; 72 h growth inhibition): 188 fold; [3H]-PPQ CAR (cellular accumulation ratio) ([5]; 20 nM [3H]-PPQ): 1861.3 ± 91.8; [3H]-PPQ CAR (cellular accumulation ratio) ([6]; 20 nM [3H]-PPQ): 1207.4 ± 119.8; Associated Phenotype, mutation M74I [7]: S; Associated Phenotype, mutation N75E [7]: S; Associated Phenotype, mutation Q271E [7]: S; Associated Phenotype, mutation R371I [7]: S; Associated Phenotype, mutation K76T [7]: S; IC50 [8]: 21.4 ± 1 nM; 1-min uptake, transport in proteoliposomes (PfCRT WT (3D7)): 0.51 ± 0.04 nmol/mg; transport activity (in words) (PfCRT WT (3D7)): Minimal |
